In ChEMBL document CHEMBL2440037, “GluK1 antagonists from 6-(carboxy)phenyl decahydroisoquinoline derivatives. SAR and evaluation of a prodrug strategy for oral efficacy in pain models” (Bioorg Med Chem Lett, 2013):

Legend:
Glutamate receptor 2 = Glutamate receptor 2 (Homo sapiens, UniProt P42262); experiment: Binding affinity to GluA2 receptor (unknown origin)
[1] = target: Glutamate receptor ionotropic, kainate 1 (Homo sapiens, UniProt P39086); experiment: Binding affinity to GluK1 receptor (unknown origin)
Sequence of Glutamate receptor ionotropic, kainate 1 (P39086 whole entry): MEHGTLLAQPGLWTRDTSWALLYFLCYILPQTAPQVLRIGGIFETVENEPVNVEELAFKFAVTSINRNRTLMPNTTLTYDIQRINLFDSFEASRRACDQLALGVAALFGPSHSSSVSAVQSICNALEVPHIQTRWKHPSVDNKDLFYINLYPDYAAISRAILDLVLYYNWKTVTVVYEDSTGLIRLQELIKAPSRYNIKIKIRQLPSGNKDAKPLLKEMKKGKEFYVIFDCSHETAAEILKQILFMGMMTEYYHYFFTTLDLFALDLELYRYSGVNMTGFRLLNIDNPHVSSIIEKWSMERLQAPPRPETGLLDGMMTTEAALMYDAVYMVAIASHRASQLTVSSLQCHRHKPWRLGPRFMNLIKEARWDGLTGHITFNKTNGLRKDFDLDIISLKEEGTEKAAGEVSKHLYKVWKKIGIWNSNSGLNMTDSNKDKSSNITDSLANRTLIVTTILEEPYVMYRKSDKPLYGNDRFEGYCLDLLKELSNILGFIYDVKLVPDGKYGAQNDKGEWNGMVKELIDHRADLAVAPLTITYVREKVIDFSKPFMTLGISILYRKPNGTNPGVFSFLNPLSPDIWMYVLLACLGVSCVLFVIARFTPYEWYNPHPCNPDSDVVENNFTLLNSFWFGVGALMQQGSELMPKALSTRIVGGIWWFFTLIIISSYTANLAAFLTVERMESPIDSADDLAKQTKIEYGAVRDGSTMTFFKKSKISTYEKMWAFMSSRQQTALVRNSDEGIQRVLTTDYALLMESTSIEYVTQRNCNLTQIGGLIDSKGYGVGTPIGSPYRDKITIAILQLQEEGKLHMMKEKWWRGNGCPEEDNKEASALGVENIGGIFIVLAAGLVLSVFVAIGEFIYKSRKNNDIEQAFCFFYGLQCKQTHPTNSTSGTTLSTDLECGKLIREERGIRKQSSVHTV

Rattus norvegicus [2] = experiment: Neurotoxicity in po dosed rat assessed as sedative effect by rotorod test; format: toxicity, organism-based; settings: in vivo
Summary of the method: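 Rotorod test in rats for sedative or ataxic effects; amino acid given p.o. as diethyl ester hydrochloride salt at several doses, N = 8, vehicle controls N = 8; minimal effective dose (MED) reported.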

Rattus norvegicus [3] = experiment: Analgesic activity in rat assessed as reversal of formalin-induced pain at 30 mg/kg, po; format: functional
Summary of the method: (§1)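 Rat formalin pain model; amino acid given p.o. as diethyl ester hydrochloride salt at 30 mg/kg (one entry at 100 mg/kg), N = 8–9; vehicle controls N = 8–12. Read-out is % reversal of formalin-induced pain.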

Rattus norvegicus [4] = experiment: Antihyperalgesic activity against carrageenan-induced thermal hyperalgesia in po dosed rat; format: functional; settings: read-out: MED
Summary of the method: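 Rat carrageenan-induced thermal hyperalgesia; amino acid given p.o. as diethyl ester hydrochloride salt at several doses, N = 6 per group; vehicle controls N = 6. Reported as minimal effective dose (MED).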

[5] = Oral bioavailability in Fischer rat at 30 mg/kg; format: ADME, organism-based; settings: in vivo
Summary of the method: (§2)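 Fischer rats; amino acid dosed orally as diethyl ester hydrochloride salt, 30 mg/kg (one entry at 10 mg/kg), three rats per time point. Amino acid plasma levels measured: AUC 0 to infinity, Cmax as maximum observed concentration, Tmax as time at Cmax. %F is amino acid exposure after oral ester dosing relative to the amino acid given iv.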

[6] = AUC (0 to infinity) in Fischer rat at 30 mg/kg, po; format: ADME, organism-based; parameters: time infinity, dose 30 mg/kg, route oral; settings: plasma; summary of the method: as §2
[7] = Cmax in Fischer rat at 30 mg/kg, po; format: ADME, organism-based; parameters: dose 30 mg/kg, route oral; settings: in vivo; summary of the method: as §2
[8] = Tmax in Fischer rat at 30 mg/kg, po; format: ADME, organism-based; parameters: dose 30 mg/kg, route oral; settings: in vivo; summary of the method: as §2
Rattus norvegicus [9] = experiment: Analgesic activity in rat assessed as reversal of formalin-induced pain at 100 mg/kg, po; format: functional; summary of the method: as §1
[10] = Cmax in Fischer rat at 10 mg/kg, po; format: ADME, organism-based; parameters: dose 10 mg/kg, route oral; settings: in vivo; summary of the method: as §2
[11] = Oral bioavailability in Fischer rat at 10 mg/kg; format: ADME, organism-based; settings: in vivo; summary of the method: as §2
[12] = Tmax in Fischer rat at 10 mg/kg, po; format: ADME, organism-based; parameters: dose 10 mg/kg, route oral; settings: in vivo; summary of the method: as §2
[13] = AUC (0 to infinity) in Fischer rat at 10 mg/kg, po; format: ADME, organism-based; parameters: time infinity, dose 10 mg/kg, route oral; settings: plasma; summary of the method: as §2

Sequence of Glutamate receptor 2 (P42262 whole entry): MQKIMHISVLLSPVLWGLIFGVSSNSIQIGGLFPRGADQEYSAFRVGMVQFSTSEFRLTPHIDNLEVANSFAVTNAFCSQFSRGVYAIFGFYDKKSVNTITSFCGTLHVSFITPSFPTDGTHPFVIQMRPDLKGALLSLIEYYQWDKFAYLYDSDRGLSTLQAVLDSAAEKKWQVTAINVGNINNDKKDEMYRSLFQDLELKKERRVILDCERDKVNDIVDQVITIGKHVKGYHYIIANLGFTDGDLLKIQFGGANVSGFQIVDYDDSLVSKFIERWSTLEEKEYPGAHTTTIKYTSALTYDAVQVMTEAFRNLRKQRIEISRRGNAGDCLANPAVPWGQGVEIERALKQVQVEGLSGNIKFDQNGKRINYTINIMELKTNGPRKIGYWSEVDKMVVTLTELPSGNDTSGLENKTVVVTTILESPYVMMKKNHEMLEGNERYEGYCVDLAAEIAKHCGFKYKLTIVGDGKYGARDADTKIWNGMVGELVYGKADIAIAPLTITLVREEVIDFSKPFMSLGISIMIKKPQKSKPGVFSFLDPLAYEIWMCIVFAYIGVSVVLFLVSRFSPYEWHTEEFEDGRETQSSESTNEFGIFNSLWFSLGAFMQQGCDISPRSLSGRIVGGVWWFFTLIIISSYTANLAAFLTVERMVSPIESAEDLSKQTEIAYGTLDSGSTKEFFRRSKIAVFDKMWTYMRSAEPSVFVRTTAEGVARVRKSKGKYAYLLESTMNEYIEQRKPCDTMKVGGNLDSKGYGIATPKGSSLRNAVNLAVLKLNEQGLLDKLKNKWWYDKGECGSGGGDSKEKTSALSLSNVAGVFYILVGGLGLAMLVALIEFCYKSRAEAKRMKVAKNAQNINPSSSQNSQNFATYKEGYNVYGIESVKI

Compound | Ki (Glutamate receptor 2) | Ki [1] | also measured
O=C(O)c1ccc(N[C@H]2CC[C@H]3CN[C@H](C(=O)O)C[C@H]3C2)cc1 | 1420 µM |  | 
O=C(O)c1ccccc1C[C@H]1CC[C@H]2CN[C@H](C(=O)O)C[C@H]2C1 | 29600 µM | 67 µM | 
Cc1ccc(C(=O)O)c(O[C@H]2CC[C@H]3CN[C@H](C(=O)O)C[C@H]3C2)c1 | 89 µM | 5.9 µM | 
O=C(O)c1cccc(S[C@H]2CC[C@H]3CN[C@H](C(=O)O)C[C@H]3C2)c1 | 9 µM |  | 
CCOC(=O)c1ccc(C[C@H]2CC[C@H]3CN[C@H](C(=O)OCC)C[C@H]3C2)cc1.Cl |  |  | MED (Rattus norvegicus [2]): > 30 mg/kg; Activity (Rattus norvegicus [3]): 13.4%; minimal effective dose (Rattus norvegicus [4]): 10 mg/kg
O=C(O)c1ccccc1S[C@H]1CC[C@H]2CN[C@H](C(=O)O)C[C@H]2C1 | 15 µM | 0.8 µM | 
O=C(O)c1ccc(S[C@H]2CC[C@H]3CN[C@H](C(=O)O)C[C@H]3C2)cc1 | 418 µM | 19 µM | 
O=C(O)c1cc(Cl)ccc1S[C@H]1CC[C@H]2CN[C@H](C(=O)O)C[C@H]2C1 | 42 µM | 3.7 µM | 
O=C(O)c1ccc(-c2ccccc2)cc1O[C@H]1CC[C@H]2CN[C@H](C(=O)O)C[C@H]2C1 | 8.8 µM | 0.5 µM | 
CCOC(=O)c1ccc(Cl)cc1O[C@H]1CC[C@H]2CN[C@H](C(=O)OCC)C[C@H]2C1.Cl |  |  | MED (Rattus norvegicus [2]): > 30 mg/kg; bioavailability [5]: 32.9%; Activity (Rattus norvegicus [3]): 14.9%; AUC(0-inf) [6]: 9190 ng·h/mL; minimal effective dose (Rattus norvegicus [4]): > 10 mg/kg; Cmax [7]: 6450 ng/mL; Tmax [8]: 30 min
O=C(O)c1cccc(O[C@H]2CC[C@H]3CN[C@H](C(=O)O)C[C@H]3C2)c1 | 44 µM | 6 µM | 
Cc1ccc(O[C@H]2CC[C@H]3CN[C@H](C(=O)O)C[C@H]3C2)c(C(=O)O)c1 | 107 µM | 9.9 µM | 
O=C(O)c1cc(Cl)ccc1O[C@H]1CC[C@H]2CN[C@H](C(=O)O)C[C@H]2C1 | 19 µM | 1.5 µM | 
O=C(O)c1ccc(O[C@H]2CC[C@H]3CN[C@H](C(=O)O)C[C@H]3C2)cc1 | 913 µM | 267 µM | 
O=C(O)c1ccccc1N[C@H]1CC[C@H]2CN[C@H](C(=O)O)C[C@H]2C1 | 77 µM |  | 
CCOC(=O)c1ccc(-c2ccccc2)cc1O[C@H]1CC[C@H]2CN[C@H](C(=O)OCC)C[C@H]2C1.Cl |  |  | bioavailability [5]: 22.2%; AUC(0-inf) [6]: 7230 ng·h/mL; Cmax [7]: 2700 ng/mL; Tmax [8]: 60 min

Compound | Ki (Glutamate receptor 2) | Ki [1] | also measured
COc1ccc(C(=O)O)c(O[C@H]2CC[C@H]3CN[C@H](C(=O)O)C[C@H]3C2)c1 | 111 µM | 6.2 µM | 
O=C(O)c1cc(Cl)ccc1N[C@H]1CC[C@H]2CN[C@H](C(=O)O)C[C@H]2C1 | 3.3 µM | 3.6 µM | 
O=C(O)c1cccc(Cl)c1O[C@H]1CC[C@H]2CN[C@H](C(=O)O)C[C@H]2C1 | 1470 µM | 316 µM | 
CCOC(=O)c1ccccc1O[C@H]1CC[C@H]2CN[C@H](C(=O)OCC)C[C@H]2C1.Cl |  |  | MED (Rattus norvegicus [2]): > 30 mg/kg; bioavailability [5]: 75.3%; Activity (Rattus norvegicus [3]): 21.8%; AUC(0-inf) [6]: 24700 ng·h/mL; minimal effective dose (Rattus norvegicus [4]): 10 mg/kg; Cmax [7]: 9200 ng/mL; Tmax [8]: 30 min
O=C(O)c1cccc(N[C@H]2CC[C@H]3CN[C@H](C(=O)O)C[C@H]3C2)c1 | 238 µM | 8 µM | 
Cc1cccc(C(=O)O)c1O[C@H]1CC[C@H]2CN[C@H](C(=O)O)C[C@H]2C1 | 818 µM | 228 µM | 
O=C(O)c1ccc(Cl)cc1S[C@H]1CC[C@H]2CN[C@H](C(=O)O)C[C@H]2C1 | 22 µM | 1.3 µM | 
O=C(O)c1ccc(Cl)cc1O[C@H]1CC[C@H]2CN[C@H](C(=O)O)C[C@H]2C1 | 151 µM | 2.1 µM | 
COc1ccc(O[C@H]2CC[C@H]3CN[C@H](C(=O)O)C[C@H]3C2)c(C(=O)O)c1 | 87 µM | 19 µM | 
CCOC(=O)c1ccccc1S[C@H]1CC[C@H]2CN[C@H](C(=O)OCC)C[C@H]2C1.Cl |  |  | MED (Rattus norvegicus [2]): > 100 mg/kg; Activity (Rattus norvegicus [9]): 49.4%; bioavailability [5]: 38.8%; AUC(0-inf) [6]: 7530 ng·h/mL; minimal effective dose (Rattus norvegicus [4]): 10 mg/kg; Cmax [7]: 2980 ng/mL; Tmax [8]: 30 min
O=C(O)c1c(F)cccc1O[C@H]1CC[C@H]2CN[C@H](C(=O)O)C[C@H]2C1 | 93 µM | 9.7 µM | 
O=C(O)c1ccccc1O[C@H]1CC[C@H]2CN[C@H](C(=O)O)C[C@H]2C1 | 70 µM | 2.3 µM | 
O=C(O)c1cc(-c2ccccc2)ccc1O[C@H]1CC[C@H]2CN[C@H](C(=O)O)C[C@H]2C1 | 172 µM | 11 µM | 
O=C(O)c1cccc(C[C@H]2CC[C@H]3CN[C@H](C(=O)O)C[C@H]3C2)c1 | 149 µM | 16 µM | 
Cl.O=C(O)c1ccc(C[C@H]2CC[C@H]3CN[C@H](C(=O)O)C[C@H]3C2)cc1 | 553 µM |  | Cmax [10]: 539 ng/mL; bioavailability [11]: 62.5%; Tmax [12]: 60 min; AUC(0-inf) [13]: 1510 ng·h/mL
